# Source: article PMC4153963 (Drugs in R&D, 2014)
# “Also recorded” adds a separate entry of the source. Like-named read-outs stand apart in the source and are kept apart here.
# Key:
# [1] = cited from earlier work
# [2] = biological target: cytochrome P450 (CYP) 2C19 (Homo sapiens, UniProt P33261); test: Drug-drug interaction of IPE with omeprazole, a CYP2C19 substrate; type: in vivo, human (healthy adult subjects); conditions: IPE 4 g/day at steady state, omeprazole 40 mg/day
# Safety assessments = type: in vivo, human (healthy adult subjects); conditions: healthy subjects
# How it was run: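 Open-label single-centre phase I crossover, healthy adults. Oral H+/K+ ATPase inhibitor 40-mg delayed-release capsule once daily, 1 h before breakfast, days 1–7 and 19–25. Omega-3 ethyl ester 4 g/day as two 1-g capsules twice daily with or after meals, days 12–29. Monitored adverse events, chemistry, hematology, urinalysis, blood pressure, heart rate, respiratory rate, oral temperature and physical examinations.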
# CYP3A4 = conditions: IPE 4 g/day; cited from earlier work
# CYP2C8 = conditions: IPE 4 g/day; cited from earlier work
# CYP2C9 = conditions: IPE 4 g/day; cited from earlier work
# serum TG levels = conditions: IPE 4 g/day, MARINE and ANCHOR studies; cited from earlier work
# [3] = type: in vivo, human (healthy adult subjects); conditions: for K el: omeprazole 40 mg/day, mean (SD), n = 28
# [4] = healthy subjects; cited from earlier work
# Chain of cytochrome P450 (CYP) 2C19 (P33261 whole entry): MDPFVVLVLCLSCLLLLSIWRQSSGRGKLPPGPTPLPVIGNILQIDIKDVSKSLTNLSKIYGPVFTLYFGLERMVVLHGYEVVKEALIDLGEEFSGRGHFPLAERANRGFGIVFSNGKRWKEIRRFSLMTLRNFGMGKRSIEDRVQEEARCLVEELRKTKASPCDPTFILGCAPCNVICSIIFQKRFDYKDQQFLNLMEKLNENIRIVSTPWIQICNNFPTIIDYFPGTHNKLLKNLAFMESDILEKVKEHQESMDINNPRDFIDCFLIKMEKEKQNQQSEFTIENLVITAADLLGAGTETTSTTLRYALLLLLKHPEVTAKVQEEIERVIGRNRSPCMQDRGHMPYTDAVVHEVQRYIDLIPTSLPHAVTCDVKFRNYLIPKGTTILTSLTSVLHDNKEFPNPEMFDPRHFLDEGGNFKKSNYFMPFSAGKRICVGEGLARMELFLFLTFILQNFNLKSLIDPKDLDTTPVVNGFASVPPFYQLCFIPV
compound,measurement,setting,value
"CC/C=C\C/C=C\C/C=C\C/C=C\C/C=C\CCCC(=O)O [EPA, eicosapentaenoic acid]",Unesterified fraction of total EPA in plasma,[1],< 1%
same,Time to peak plasma concentrations of EPA,[1]; following oral dosing of IPE,approximately 5 h
"CC/C=C\C/C=C\C/C=C\C/C=C\C/C=C\CCCC(=O)OCC [IPE, eicosapentaenoic acid ethyl ester]",Effect of IPE on AUC0–24 and C max of omeprazole (CYP2C19 substrate),[2],did not significantly change; also recorded: did not inhibit
same,Safety and tolerability of co-administration of IPE with omeprazole,Safety assessments; IPE 4 g/day with omeprazole 40 mg/day,safe and well tolerated
same,Effect of IPE on AUC or C max of atorvastatin (CYP3A4 substrate),CYP3A4,did not display a significant effect
same,Effect of IPE on AUC or C max of rosiglitazone (CYP2C8 substrate),CYP2C8,did not display a significant effect
same,Effect of IPE on AUC or C max of warfarin (CYP2C9 substrate),CYP2C9,did not display a significant effect
same,Effect on LDL-C levels,serum TG levels,without significantly increasing
same,Effect on serum TG levels,serum TG levels,significantly reduce
COc1ccc2[nH]c([S+]([O-])Cc3ncc(C)c(OC)c3C)nc2c1 (centres unmarked) [Omeprazole],AUC(0-t),"[3]; human, plasma, po, 40 mg/day",3610 ng·h/mL
same,K el,[3]; with icosapent ethyl 4 g/day (day 25),0.62 (0.26) L/h
same,K el,[3]; without IPE (day 7),0.56 (0.22) L/h
same,Tolerability of omeprazole alone,Safety assessments; omeprazole 40 mg/day,well tolerated
same,Elimination half-life,[4],30 to 60 min
